Here are results for 73 sequences from the array DNA melting data of Ke et al. (doi:10.1101/2024.01.08.574731).

Data set [1] is described as follows: folding enthalpy; higher = less favourable; fluorescence melt of hairpins on a sequencing array, two-state fit. As to conditions: sodium 0.088 M. In short, it runs like this:
(§1)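 Folding enthalpy and melting temperature come from bootstrapped two-state fits to Cy3 fluorescence of library hairpins carrying annealed Cy3 and quencher oligos on a sequenced MiSeq flow cell. Imaging was done in 50 mM Na-HEPES pH 8.0, 25 mM NaCl, stepping by 2.5 °C up to 60 °C, and signals were normalised to pre-quench Cy3 and to control constructs. Results of four replicates were combined by inverse variance, and fitted temperatures were raised by 9.35 °C to match UV melts.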

The nature of data set [2]: melting temperature; fluorescence melt of hairpins on a sequencing array, two-state fit, raised by 9.35 °C to match UV melts. As to conditions: sodium 0.088 M. Put shortly: as §1

Regarding GCCGAGCGAAAGCGCTGC ((.(.((....)).).)), the folding enthalpy in data set [1] was -12.4 kcal/mol. Moreover, the Tm in data set [2] was determined as 45.6 °C.
Turning to GCCGAGCGAAAGCTAAGC ((..(((....)))..)), the folding enthalpy in data set [1] was -16.3 kcal/mol. In addition, the Tm in data set [2] was found to be 40 °C.
The like results for GCCGAGCGAAAGCTACGC ((..(((....)))..)) were, in that order, -12.1 kcal/mol and 45.8 °C.
The corresponding values for GCCGAGCGAAAGCTCAGC ((.((((....)))).)) are -18.1 kcal/mol and 58 °C.
The like results for GCCGAGCGAAAGCTCTGC ((.((((....)))).)) were, in that order, -28.5 kcal/mol and 58.7 °C.
Regarding GCCGAGCGAAAGCTTCGC ((..(((....)))..)), the folding enthalpy in data set [1] is -11.3 kcal/mol. Besides, the Tm in data set [2] is 49.2 °C.
The corresponding values for GCCGAGCGAAAGCTTTGC ((..(((....)))..)) are -12.6 kcal/mol and 39.1 °C.
The like results for GCCGAGTCGAAAGACGGC (((..(((....)))))) were, in that order, -21.2 kcal/mol and 56.6 °C.
Take GCCGATGGAAACGTTGGC (((.(.(....).).))): the folding enthalpy in data set [1] was -25.5 kcal/mol. For the same sequence, in data set [2], the Tm was 43 °C.
The corresponding values for GCCGCAGGAAACTACGGC ((((.((....)).)))) are -32.5 kcal/mol and 50.8 °C.
The corresponding values for GCCGCATCGAAAGATGGC (((..(((....)))))) are -11.4 kcal/mol and 46.9 °C.
The like results for GCCGCCACGAAAGTGGGC (((..(((....)))))) were, in that order, -8.39 kcal/mol and 54.6 °C.
Take GCCGCCGAAAGGCCTGGC ((((((....)))..))): in data set [1], the folding enthalpy is -16 kcal/mol. In data set [2], the Tm came out at 51 °C.
The like results for GCCGCCGAAAGGCTTGGC ((((((....)))..))) were, in that order, -21 kcal/mol and 54.5 °C.
Turning to GCCGCCGGAAACAGCGGC (((((.(....).))))), in data set [1], the folding enthalpy is -37.4 kcal/mol. Further, the Tm in data set [2] worked out at 66.4 °C.
The corresponding values for GCCGCGCGAAAGCCAGGC (((..((....))..))) are -27.8 kcal/mol and 62 °C.
The corresponding values for GCCGCGCGAAAGCCGGGC (((..((....))..))) are -18.5 kcal/mol and 68.2 °C.
GCCGCGCGAAAGCGAAGC ((..(((....)))..)): in data set [1], the folding enthalpy was -12.9 kcal/mol. The Tm in data set [2] was determined as 46 °C.
The corresponding values for GCCGCGCGAAAGCTTGGC (((..((....))..))) are -22.7 kcal/mol and 55.1 °C.
The corresponding values for GCCGCGGCGAAAGCCGGC (((..(((....)))))) are -7.85 kcal/mol and 68.6 °C.
The corresponding values for GCCGCTCGAAAGAGAGGC (((.(((....))).))) are -40 kcal/mol and 67.1 °C.
On to GCCGCTGGAAACAGCAGC ((.((((....)))).)), for which the folding enthalpy in data set [1] was -20.1 kcal/mol. In addition, the Tm in data set [2] stood at 50.1 °C.
The like results for GCCGCTTCGAAAGAAGGC (((..(((....)))))) were, in that order, -13.2 kcal/mol and 49.7 °C.
The like results for GCCGGAGGAAACTCCGAC (.(((((....))))).) were, in that order, -13.1 kcal/mol and 49.9 °C.
On to GCCGGCACGAAAGTGGGC (((..(((....)))))), for which the folding enthalpy in data set [1] was -19.2 kcal/mol. In data set [2], the Tm was 51.8 °C.
The like results for GCCGGCCCGAAAGGGGGC (((..(((....)))))) were, in that order, -11.3 kcal/mol and 58.3 °C.
In the case of GCCGGCGAAAGCCAGGGC ((((((....)))..))), the folding enthalpy in data set [1] was -18.7 kcal/mol. Further, the Tm in data set [2] stood at 63.1 °C.
The like results for GCCGGCGAAAGCCATGGC ((((((....)))..))) were, in that order, -19.9 kcal/mol and 56.1 °C.
The like results for GCCGGCGAAAGCCCCGGC ((((((....)))..))) were, in that order, -18.3 kcal/mol and 55.2 °C.
The like results for GCCGGCGCGAAAGCGGGC (((..(((....)))))) were, in that order, -14.4 kcal/mol and 63 °C.
As for GCCGGGCGAAAGCAAGGC (((..((....))..))), the folding enthalpy in data set [1] is -34 kcal/mol. For the same sequence, the Tm in data set [2] came to 68.5 °C.
The like results for GCCGGGCGAAAGCACAGC ((.(.((....)).).)) were, in that order, -16.9 kcal/mol and 53.8 °C.
The like results for GCCGGGCGAAAGCACCGC ((.(.((....)).).)) were, in that order, -14.1 kcal/mol and 49 °C.
GCCGGGCGAAAGCGCTGC ((.(.((....)).).)): the folding enthalpy in data set [1] was -20.3 kcal/mol. Besides, the Tm in data set [2] worked out at 43 °C.
The like results for GCCGGGCGAAAGCTCAGC ((.(.((....)).).)) were, in that order, -16.9 kcal/mol and 44.4 °C.
GCCGGGGGAAACCTCGGC ((((.((....)).)))): the folding enthalpy in data set [1] is -37.9 kcal/mol. Also, the Tm in data set [2] turned out to be 66.7 °C.
Take GCCGGTGGAAACACCAGC ((.((((....)))).)): the folding enthalpy in data set [1] is -21.5 kcal/mol. Besides, the Tm in data set [2] worked out at 48.4 °C.
The corresponding values for GCCGGTGGAAACACTGGC (((.(((....))).))) are -41.5 kcal/mol and 60 °C.
Regarding GCCGTAGAAATACGGC ((((((....)))))), in data set [1], the folding enthalpy is -42.4 kcal/mol. Besides, the Tm in data set [2] turned out to be 64 °C.
The corresponding values for GCCGTAGGAAACTATGGC (((.(((....))).))) are -34 kcal/mol and 51.3 °C.
With GCCGTCCCGAAAGGGGGC (((..(((....)))))), the folding enthalpy in data set [1] was -17 kcal/mol. In data set [2], the Tm is 49.4 °C.
The like results for GCCGTCGAAAGACGTGGC ((((((....)))..))) were, in that order, -14.1 kcal/mol and 58.8 °C.
The corresponding values for GCCGTCGAAAGACTAGGC ((((((....)))..))) are -35.5 kcal/mol and 52.8 °C.
In the case of GCCGTCGGAAACGACGAC (.(((((....))))).), the folding enthalpy in data set [1] was -13.3 kcal/mol. Also, the Tm in data set [2] stood at 54.8 °C.
For the sequence GCCGTCGGAAACGGTGGC (((..((....))..))), the folding enthalpy in data set [1] was -22 kcal/mol. Also, the Tm in data set [2] worked out at 51.3 °C.
As to GCCGTGCGAAAGCAAAGC ((..(((....)))..)), in data set [1], the folding enthalpy is -9.19 kcal/mol. The Tm in data set [2] came to 40.4 °C.
The corresponding values for GCCGTGCGAAAGCGCAGC ((.(.((....)).).)) are -13 kcal/mol and 49.1 °C.
The like results for GCCGTGCGAAAGCTGGGC (((..((....))..))) were, in that order, -19.9 kcal/mol and 59.5 °C.
The like results for GCCGTGGCGAAAGCCGGC (((..(((....)))))) were, in that order, -21.4 kcal/mol and 62.8 °C.
For the sequence GCCGTGGGAAACCACAGC ((.((((....)))).)), in data set [1], the folding enthalpy was -18.6 kcal/mol. In addition, the Tm in data set [2] was found to be 49.4 °C.
The corresponding values for GCCGTTCGAAAGAAGGC (((.(((....)))))) are -30.4 kcal/mol and 50.4 °C.
Consider GCCGTTGGAAACGACGGC (((((.(....).))))), for which, in data set [1], the folding enthalpy was -38 kcal/mol. Also, the Tm in data set [2] is 66.1 °C.
The corresponding values for GCCTAACGAAAGTTCGGC (((.(((....))).))) are -34.8 kcal/mol and 52.4 °C.
The corresponding values for GCCTAAGGAAACCTAGGC (((((.(....).))))) are -39.3 kcal/mol and 44.9 °C.
The corresponding values for GCCTAAGGAAACTCAGGC ((((.((....)).)))) are -31.3 kcal/mol and 35.6 °C.
Turning to GCCTACCGAAAGGTTGGC (((.(((....))).))), the folding enthalpy in data set [1] was -35.4 kcal/mol. Further, in data set [2], the Tm was 62.5 °C.
The corresponding values for GCCTACGAAAGTAACGGC ((((((....)))..))) are -26.5 kcal/mol and 44 °C.
The corresponding values for GCCTACGAAAGTAAGGC ((((((....))).))) are -31.3 kcal/mol and 56.9 °C.
In the case of GCCTACGAAAGTAGGGGC ((((((....)))..))), the folding enthalpy in data set [1] is -14.4 kcal/mol. Besides, the Tm in data set [2] is 61.3 °C.
The corresponding values for GCCTACGAAAGTATGGC ((((((....))).))) are -24.6 kcal/mol and 52.3 °C.
The like results for GCCTACTCGAAAGAGGGC (((..(((....)))))) were, in that order, -26.4 kcal/mol and 44.1 °C.
The like results for GCCTAGCGAAAGCAACGC ((.(.((....)).).)) were, in that order, -8.35 kcal/mol and 23.8 °C.
In the case of GCCTAGCGAAAGCGGGGC (((..((....))..))), the folding enthalpy in data set [1] was -22.3 kcal/mol. Also, the Tm in data set [2] is 65.9 °C.
The corresponding values for GCCTAGCGAAAGCGTGGC (((..((....))..))) are -30.2 kcal/mol and 64.5 °C.
The like results for GCCTAGCGAAAGCTACGC ((.((((....)))).)) were, in that order, -19 kcal/mol and 41.8 °C.
The corresponding values for GCCTAGCGAAAGCTCGGC (((.(((....))).))) are -39.4 kcal/mol and 56.8 °C.
Consider GCCTAGGAAACTAGGC ((((((....)))))), for which, in data set [1], the folding enthalpy is -36.2 kcal/mol. Besides, in data set [2], the Tm is 58.7 °C.
The corresponding values for GCCTATCGAAAGATCGGC (((.(((....))).))) are -41.7 kcal/mol and 49 °C.
The like results for GCCTATCGAAAGATGGC (((.(((....)))))) were, in that order, -30.9 kcal/mol and 50.9 °C.
The corresponding values for GCCTATCGAAAGATTGGC (((.(((....))).))) are -35.2 kcal/mol and 53.4 °C.
Consider GCCTATGCGAAAGCAGGC (((..(((....)))))), for which the folding enthalpy in data set [1] was -23.1 kcal/mol. Besides, the Tm in data set [2] worked out at 54 °C.
As for GCCTCACGAAAGTGTGGC (((.(((....))).))), in data set [1], the folding enthalpy is -43.5 kcal/mol. Moreover, the Tm in data set [2] worked out at 63.5 °C.
For the sequence GCCTCAGAAATGAGGC ((((((....)))))), the folding enthalpy in data set [1] is -30.8 kcal/mol. Further, in data set [2], the Tm turned out to be 62.5 °C.
